Data on two molecules can be found in ChEMBL document CHEMBL5107948, “Activity-based protein profiling reveals deubiquitinase and aldehyde dehydrogenase targets of a cyanopyrrolidine probe” (RSC Med Chem, 2021).

The structures appear in SMILES notation. Active and inactive are the calls of the source. The rule behind the calls is not given here.

Data set [1] addresses Ubiquitin carboxyl-terminal hydrolase isozyme L1 (Homo sapiens) (UniProt P09936). Put plainly: Binding affinity to UCHL1 in human HEK293 cells assessed as fold change at 30 nM incubated for 3 to 18 hrs by LFQ-chemical proteomics analysis. The format is cell-based. As to conditions: time 3-18 hrs. A digest of the protocol: (§1)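 HEK293 cells exposed to alkyne ABP or DMSO for 3, 6 or 18 h, washed, lysed in PBS/1% Triton X-100/0.1% SDS. Lysates (400 µg, biological triplicates) CuAAC-ligated to AzRB (100 µM, CuSO4 1 mM, TCEP 1 mM, TBTA 100 µM, 1 h RT). NeutrAvidin enrichment, on-bead TCEP/CAA reduction-alkylation, overnight trypsin digest at 37 °C, LC-MS/MS label-free quantification. Two-sample t-test against DMSO (n=3, permutation FDR 0.01, S0=1).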

Data set [2] has as its target T1, Aldehyde dehydrogenase, mitochondrial (Homo sapiens) (UniProt P05091).
T1 sequence (whole entry): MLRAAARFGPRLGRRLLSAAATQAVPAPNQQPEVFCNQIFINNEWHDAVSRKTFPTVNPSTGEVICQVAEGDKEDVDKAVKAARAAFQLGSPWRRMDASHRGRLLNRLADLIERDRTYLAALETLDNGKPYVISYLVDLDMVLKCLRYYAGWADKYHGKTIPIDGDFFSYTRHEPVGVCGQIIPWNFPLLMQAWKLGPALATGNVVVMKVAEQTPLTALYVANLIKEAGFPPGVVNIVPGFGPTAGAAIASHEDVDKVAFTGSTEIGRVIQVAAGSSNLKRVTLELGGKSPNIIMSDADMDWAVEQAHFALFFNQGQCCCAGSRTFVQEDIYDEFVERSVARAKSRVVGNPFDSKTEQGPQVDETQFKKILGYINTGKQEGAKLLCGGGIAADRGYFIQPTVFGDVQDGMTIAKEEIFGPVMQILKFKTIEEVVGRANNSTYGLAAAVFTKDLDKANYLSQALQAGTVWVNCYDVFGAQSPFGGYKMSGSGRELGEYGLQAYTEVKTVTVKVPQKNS
Put plainly: Binding affinity to ALDH2 in human HEK293 cells assessed as fold change at 130 nM incubated for 3 to 6 hrs by LFQ-chemical proteomics analysis. The format is cell-based. As to conditions: time 3-6 hrs. In a few lines:
as §1

Data set [3] concerns the target T2, Ubiquitin carboxyl-terminal hydrolase 30 (Homo sapiens) (UniProt Q70CQ3).
T2 sequence (whole entry): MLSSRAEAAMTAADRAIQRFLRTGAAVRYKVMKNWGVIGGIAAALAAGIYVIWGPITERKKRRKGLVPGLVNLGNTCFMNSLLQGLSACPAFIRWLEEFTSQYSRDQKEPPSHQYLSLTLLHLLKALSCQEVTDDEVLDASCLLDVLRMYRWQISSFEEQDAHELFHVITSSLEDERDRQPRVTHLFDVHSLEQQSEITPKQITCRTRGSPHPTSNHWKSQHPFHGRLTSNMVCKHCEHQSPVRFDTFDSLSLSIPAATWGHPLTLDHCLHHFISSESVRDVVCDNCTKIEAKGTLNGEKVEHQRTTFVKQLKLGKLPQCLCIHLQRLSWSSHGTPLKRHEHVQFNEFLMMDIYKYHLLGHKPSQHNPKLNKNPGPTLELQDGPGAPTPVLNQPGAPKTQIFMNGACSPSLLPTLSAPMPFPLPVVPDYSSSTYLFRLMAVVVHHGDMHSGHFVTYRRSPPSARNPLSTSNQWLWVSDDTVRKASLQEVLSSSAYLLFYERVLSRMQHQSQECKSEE
Put plainly: Inhibition of GST-tagged recombinant USP30 (unknown origin) using Ub-Lys-TAMRA as substrate at 1 uM incubated for 30 mins by fluorescence polarization assay.

The target of data set [4] is Ubiquitin carboxyl-terminal hydrolase isozyme L1 (Homo sapiens) (UniProt P09936). Description: Binding affinity to UCHL1 in human HEK293 cells at 40 nM incubated for 3 hrs by In-gel fluorescence analysis. It counts as cell-based. A digest of the protocol: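 HEK293 cells given 10–2500 nM ABP for 3, 6 or 18 h. Lysates clicked to AzTB, mixed with Laemmli buffer at 0.31% v/v final BME for 5 min without boiling, resolved on 12% acrylamide gels, imaged by in-gel TAMRA fluorescence.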

Data set [5] concerns the target 4-trimethylaminobutyraldehyde dehydrogenase (Homo sapiens) (UniProt P49189). Put plainly: Binding affinity to ALDH9A1 in human HEK293 cells assessed as fold change at 130 nM incubated for 3 to 6 hrs by LFQ-chemical proteomics analysis. It counts as cell-based. The conditions noted are these: time 3-6 hrs. A digest of the protocol: as §1
The nature of data set [6]: Cytotoxicity against human HEK293 cells assessed as reduction in cell growth incubated for 72 hrs by live-cell time-lapse imaging. The format is toxicity, cell-based. A digest of the protocol:
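HEK293 cells, 1,000 per well, seeded 24 h before exposure to 7 serial dilutions, in triplicate. Confluence imaged every 2 h for 72 h by IncuCyte live-cell time-lapse imaging. EC50 from four-parameter dose-response fit; mean ± SD of 12 technical replicates.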

Data set [7] concerns the target T3, Glutamine amidotransferase-like class 1 domain-containing protein 3, mitochondrial (Homo sapiens) (UniProt P0DPI2).
T3 sequence (whole entry): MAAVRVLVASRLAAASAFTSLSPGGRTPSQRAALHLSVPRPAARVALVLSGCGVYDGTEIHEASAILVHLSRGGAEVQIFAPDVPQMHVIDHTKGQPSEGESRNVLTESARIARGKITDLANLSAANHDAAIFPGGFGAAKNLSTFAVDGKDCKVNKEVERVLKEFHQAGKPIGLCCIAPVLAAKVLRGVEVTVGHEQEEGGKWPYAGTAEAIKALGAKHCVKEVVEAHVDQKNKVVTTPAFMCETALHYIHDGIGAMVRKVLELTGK
Description: Binding affinity to GATD3A in human HEK293 cells assessed as fold change at 130 nM incubated for 3 to 6 hrs by LFQ-chemical proteomics analysis. It counts as cell-based. As to conditions: time 3-6 hrs. A digest of the protocol: as §1

Data set [8] has as its target 4-trimethylaminobutyraldehyde dehydrogenase (Homo sapiens) (UniProt P49189). Put plainly: Binding affinity to ALDH9A1 in human HEK293 cells at 130 to 500 nM in presence of ABP MT16-205 by LFQ-NanoLC-MS/MS analysis. It counts as cell-based. The conditions noted are these: dose 130-500 nM, DDE = dose-dependent effect. A digest of the protocol:
(§2)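 Competition format: HEK293 cells pre-treated 1 h with competitor or DMSO, then exposed to ABP MT16-205. Lysis in PBS/Triton/SDS buffer, AzRB click ligation, NeutrAvidin pulldown, on-bead TCEP/chloroacetamide treatment and overnight tryptic digestion. Label-free LC-MS/MS; two-sample t-test versus control (n=3, permutation FDR 0.01, S0=1).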

Data set [9] addresses T1, Aldehyde dehydrogenase, mitochondrial (Homo sapiens). Put plainly: Binding affinity to ALDH2 in human HEK293 cells at 130 to 500 nM in presence of ABP MT16-205 by LFQ-NanoLC-MS/MS analysis. The format is cell-based. As to conditions: dose 130-500 nM, DDE = dose-dependent effect. A digest of the protocol: as §2
For data set [10], the target named is Ubiquitin carboxyl-terminal hydrolase isozyme L1 (Homo sapiens) (UniProt P09936). Description: Binding affinity to UCHL1 in human HEK293 cells at 130 to 500 nM in presence of ABP MT16-205 by LFQ-NanoLC-MS/MS analysis. It counts as cell-based. As to conditions: dose 130-500 nM, DDE = dose-dependent effect. In a few lines: as §2
Data set [11] has as its target 4-trimethylaminobutyraldehyde dehydrogenase (Homo sapiens) (UniProt P49189). Description: Inhibition of ALDH9A1 in human HEK293 cells at 250 nM in presence of ABP MT16-205 by Competitive pulldown based immunoblotting analysis. It counts as cell-based. In a few lines:
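Lysates AzTB-clicked, streptavidin bead pulldown (2 h RT), boiled elution, SDS-PAGE. Target detected by immunoblot: 3% BSA/TBS-T block, primary antibody 1.5 h RT or overnight at 4 °C, HRP secondary, chemiluminescence.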
(In western blotting, separated proteins are transferred to a membrane and probed.)

What is called EC50 is the concentration giving half of the maximal effect.

Sequence of 4-trimethylaminobutyraldehyde dehydrogenase (Homo sapiens) (P49189 whole entry): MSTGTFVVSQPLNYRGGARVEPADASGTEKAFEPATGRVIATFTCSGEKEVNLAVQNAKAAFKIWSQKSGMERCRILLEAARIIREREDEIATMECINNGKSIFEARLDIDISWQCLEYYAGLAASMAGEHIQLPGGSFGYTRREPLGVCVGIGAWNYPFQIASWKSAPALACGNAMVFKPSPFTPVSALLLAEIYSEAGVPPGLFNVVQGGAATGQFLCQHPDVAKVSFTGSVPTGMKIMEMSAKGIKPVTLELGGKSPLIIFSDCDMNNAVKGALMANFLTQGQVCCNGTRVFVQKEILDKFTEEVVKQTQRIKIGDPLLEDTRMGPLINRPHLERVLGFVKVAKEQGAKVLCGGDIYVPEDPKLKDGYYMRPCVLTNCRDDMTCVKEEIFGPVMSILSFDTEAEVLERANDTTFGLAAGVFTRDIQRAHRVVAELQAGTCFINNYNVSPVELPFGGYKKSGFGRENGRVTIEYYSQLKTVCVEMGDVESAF
Sequence of Ubiquitin carboxyl-terminal hydrolase isozyme L1 (Homo sapiens) (P09936 whole entry, looked up): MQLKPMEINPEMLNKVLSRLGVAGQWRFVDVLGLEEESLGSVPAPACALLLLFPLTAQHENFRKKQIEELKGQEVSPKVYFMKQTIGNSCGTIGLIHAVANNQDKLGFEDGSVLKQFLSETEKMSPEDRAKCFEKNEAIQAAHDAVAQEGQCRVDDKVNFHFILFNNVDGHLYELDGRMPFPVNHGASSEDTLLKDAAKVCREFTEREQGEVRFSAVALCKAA

On to `C#Cc1ccc(-c2cnc(NC(=O)[C@H]3CCN(C#N)C3)s2)cc1`, for which the fold change (FC) in data set [1] was over 16; in data set [2], over 64; in data set [5], over 64; in data set [7] it was over 64. Besides, the inhibition entry in data set [3] is “Active”. The result in data set [4] was Active. Also, the EC50 at 72 h in [6] is 350 nM.

As to `N#CN1CC[C@H](C(=O)Nc2ncc(-c3ccccc3)s2)C1`, the inhibition result in [3] and in data set [11] was “Active” each time. For the same molecule, the Activity result in data set [8], in data set [9] and in data set [10] was “Dde” in each case. For the same molecule, in data set [6], the concentration for a half-maximal effect (EC50) at 72 h was 730 nM.
